# Screens (PubChem)
# The list is not random: actives were taken first. Their share in the collection is about 1.9%.
# NadD block = inhibitors of S. aureus NadD, primary screen, biochemical, colorimetric, uHTS | purified NadD enzyme, colorimetric absorbance read-out | inhibition, % at 20 µM | Nicotinate-nucleotide adenylyltransferase NadD (Staphylococcus aureus N315) | hit rate 0.78% among 360,000 | AID 602399, 2012; in the data active = inhibition above about 26%
# ABHD5 PLIN5 PPI = ABHD5-PLIN5 interaction inhibitors, primary screen, cell lysate, split luciferase complementation, luminescence. AID 602281, 2012. hit rate 0.78% among 360,000. inhibition, % at 4 µM. Split G. princeps luciferase complementation, 4 h;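 active = inhibition above the mean inhibition across every tested compound plus 3 SD, cut at about 22% in these data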;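 note: 0% = DMSO only wells and the 100% control is not disclosed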
# Rpn11 block = Rpn11 (PSMD14) deubiquitinase inhibitors, primary screen, biochemical, fluorescence polarization, uHTS; AID 588493, 2011; inhibition, % at 20 µM; hit rate 0.59% among 360,000; human 26S proteasome, Ub4-pepOG fluorescence polarization; 20S core pre-blocked with epoxomicin;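 active = inhibition at 20 µM, scaled to each plate's controls, above about 33%, limit read from the data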
# Target sequence (O00487 whole entry, looked up): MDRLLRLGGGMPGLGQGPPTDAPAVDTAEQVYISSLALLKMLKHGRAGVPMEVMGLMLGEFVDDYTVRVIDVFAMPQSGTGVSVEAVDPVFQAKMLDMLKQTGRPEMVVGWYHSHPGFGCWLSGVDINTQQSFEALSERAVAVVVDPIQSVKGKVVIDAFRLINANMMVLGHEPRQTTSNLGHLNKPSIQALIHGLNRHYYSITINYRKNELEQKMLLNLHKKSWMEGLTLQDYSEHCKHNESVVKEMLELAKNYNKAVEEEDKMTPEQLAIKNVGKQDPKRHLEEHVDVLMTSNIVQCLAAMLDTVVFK
# Rin1 Abl inh = inhibitors of Rin1-Abl protein binding, primary screen, biochemical, TR-FRET; Tyrosine-protein kinase ABL1 (Homo sapiens) + Ras and Rab interactor 1 (Homo sapiens), …; inhibition, % at 7.35 µM; hit rate 0.4% among 360,000; AID 588664, 2011; in the data active = inhibition above about 5%, passing the limit was not always enough
# Xi reactivation = activators of inactive X chromosome reactivation, primary screen, imaging, XiGFP fibroblasts, GFP high-content imaging, set 2. XiGFP mouse fibroblasts, % GFP-positive cells imaging, 3 d; cells co-treated with 5-aza-dC sensitizer; scaled so ellipticine positive control = 100%. AID 743238, 2013. activation, % at 7.58 µM. hit rate 0.055% among 360,000;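 active = mean normalized replicate activation at least 10% and every replicate at or above 10%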;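 note: 0% = median of on-plate neutral control wells and 100% = ellipticine 6 µM median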
#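 Material: XiGFP fibroblasts, SV40-immortalized; Buffer or medium: DMEM containing 5-aza-dC; Compound dosing: single point; Times: 3 days compound exposure.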
# Rpn11 confirm = Rpn11 (PSMD14) deubiquitinase inhibitors, confirmation, biochemical, fluorescence polarization, single concentration. shares compounds with Rpn11 block. purified human 26S proteasome, Ub4-pepOG fluorescence polarization; proteasome pretreated with epoxomicin. inhibition, % at 20 µM. hit rate 29% among 1,900
# MMP-2 counter = MMP-2 enzyme inhibition, confirmation, counter-screen for RPN11 inhibitor project, biochemical, fluorescence, single concentration; shares compounds with Rpn11 block; recombinant MMP-2, FRET peptide cleavage fluorescence; inhibition, % at 20 µM; hit rate 4% among 1,900;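 note: human MMP-2 activated beforehand with APMA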
# Thrombin FP = bovine thrombin protease inhibition, confirmation, counter-screen for Rpn11 inhibitor project, biochemical, fluorescence polarization, single concentration; shares compounds with Rpn11 block; bovine thrombin cleavage of Ub4-pepOG; inhibition, % at 20 µM; hit rate 13% among 1,900;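 active = mean inhibition at least 40% at 20 µM, or signal 3 deviations below plate average, so some actives read negative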;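 note: plate controls were thrombin with DMSO for no effect and buffer wells lacking thrombin for full effect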
# Starred values were filed as active, the others as inactive; i = inactive; / = no result given. Cut-off read from the data, not from the text of the source, unless noted: active = inhibition above about 40%; inactive = the rest.
SMILES,NadD block,ABHD5 PLIN5 PPI,Rpn11 block,Rin1 Abl inh,Xi reactivation,Rpn11 confirm,MMP-2 counter,Thrombin FP
CCc1ccc(/C=C2\SC(=S)N(CCC(=O)N3CCN(C)CC3)C2=O)cc1,0,20,51*,5,0,70*,-53,54*
CC(C)NC(=O)N(C)C[C@H]1Oc2ccccc2CC(=O)N(C)C[C@H]1C,/,/,/,/,0,/,/,/
C[C@@H]1CN([C@@H](C)CO)C(=O)c2cc(NC(=O)Nc3ccc4c(c3)OCO4)ccc2O[C@H]1CN(C)CC1CCCCC1,/,/,/,/,0,/,/,/
CCOC(=O)c1ccc(-c2ccc3oc(-c4ccsc4)cc(=O)c3c2)cc1F,-5,-1,43*,-3,0,-8,-21,-11
Cc1ccc(/C=C2\SC(=S)N(CCCC(=O)NNC(=O)c3ccccc3O)C2=O)cc1,27,2,42*,-1,3,43*,-32,-22
COc1ccc(-c2cc(C(=O)Nc3ccc(Br)cc3)no2)cc1,1,1,59*,1,0,-27,-43,-20
COc1ccc(N=Nc2nc(-c3ccccc3)c(-c3ccccc3)[nH]2)cc1,27,7,39*,-4,0,8,13,-6
O=C1CSC(=S)N1N=Cc1ccc(Cl)s1,3,-17,59*,0,0,41*,31,37
C[C@@H]1CCCCO[C@H](CN(C)C(=O)CCC(F)(F)F)[C@H](C)CN([C@@H](C)CO)C(=O)c2cc(NC(=O)c3ccncc3)ccc2O1,/,/,/,/,-1,/,/,/
C[C@H]1CN([C@@H](C)CO)C(=O)c2cccc(NC(=O)c3nc4ccccc4s3)c2O[C@H]1CN(C)Cc1ccc(C(=O)Nc2ccccc2N)cc1,/,/,/,/,0,/,/,/
CCOc1ccc(NC(=S)NS(=O)(=O)c2cc(Br)ccc2OCC)cc1,-1,-10,-2,-1,0,/,/,/
C=CCc1c(C)nc(-c2ccccc2)nc1Nc1ccccc1O,-3,2,55*,-1,0,29,6,9
OC[C@H]1[C@@H](c2ccccc2)C2(CN(Cc3nccs3)C2)N1Cc1ccncc1,/,/,/,/,0,/,/,/
CN(C)CCCNC(=O)C[C@@H]1CC[C@H]2[C@@H](COC[C@@H](O)CN2Cc2ccc(Cl)c(Cl)c2)O1,/,/,/,/,0,/,/,/
CC(C)C[C@H]1CNC(=S)N1C[C@H]1CCCN1C[C@H](CC(C)C)N1C[C@H](Cc2ccccc2)N(CCc2ccccc2)C1=S,9,9,10,9,0,/,/,/
CC(=O)Nc1cccc(Oc2ncnc3scc(-c4ccccc4)c23)c1,-7,3,-1,-1,0,/,/,/
O=c1c2ccccc2sn1-c1cc(S(=O)(=O)N2CCOCC2)ccc1N1CCCC1,15,13,0,-6,/,/,/,/
O=C(c1ccc2c3c(cccc13)CC2)C1CCCN(Cc2cccnc2)C1 (stereo not drawn),-2,5,37*,-5,0,-10,1,-17
N#Cc1c(N2CCN(C(=O)c3ccccc3Cl)CC2)nc(-c2ccccc2)c2c1CCCC2,20,-1,10,1,/,/,/,/
O=C(Nc1ccccc1C(=O)O)c1ccc2c(c1)C(=O)N(c1cccc([N+](=O)[O-])c1)C2=O,10,3,9,1,0,/,/,/
COc1ccc(CCNc2ccc(C(CC(N)=O)NC(=O)Cc3ccc(Br)cc3)cc2[N+](=O)[O-])cc1 (stereo not drawn),-1,-12,55*,-1,0,16,-21,-20
COc1ccc(-c2noc(CCC(=O)O)n2)cc1,-4,-3,6,4,0,/,/,/
O=C(NCc1n[nH]c(=S)n1-c1ccc(F)cc1)c1ccc(S(=O)(=O)N2CCOCC2)cc1,3,-9,92*,6,0,-5,53*,-10
COc1ccccc1NC(=O)Cn1c(C)nc2c(sc(=S)n2Cc2ccco2)c1=O,9,4,58*,1,0,7,-37,1
COc1cc(/C=C2/SC(=S)N(CC(=O)O)C2=O)ccc1OC(=O)c1ccco1,3,-13,45*,2,0,19,-8,15
SMILES,NadD block,ABHD5 PLIN5 PPI,Rpn11 block,Rin1 Abl inh,Xi reactivation,Rpn11 confirm,MMP-2 counter,Thrombin FP
O=C(Cn1c(=O)n(Cc2ccco2)c(=O)c2c3c(sc21)CCCCC3)c1ccccc1,35*,51*,-6,4,/,/,/,/
CC(C)CC#Cc1ccc2c(c1)O[C@H](CN(C)C(=O)Cc1cccnc1)[C@@H](C)CN([C@H](C)CO)S2(=O)=O,/,/,/,/,-1,/,/,/
COc1ccc(S(=O)(=O)N2CC=C(C(=O)NC3CCCC3)CC2)cc1,-1,-12,3,3,1,/,/,/
CC1=NN(c2nc(N)nc(/C(C#N)=C/c3ccc([N+](=O)[O-])o3)n2)C(C)(C)C1,13,-2,79*,1,73*,4,12,15
C[C@@H]1CN([C@@H](C)CO)C(=O)CCCn2nncc2CO[C@@H]1CN(C)C,/,/,/,/,0,/,/,/
CSc1nc2ccc3nc(NC(=O)c4cccs4)sc3c2s1,-5,5,47*,-2,/,14,-25,-8
CCN(CC)CCOC(=O)c1ccc(N/C=C(/C#N)c2nc(-c3cc4ccccc4oc3=O)cs2)cc1,25,-8,82*,-2,0,52*,i,60*
COCCNC(=O)C[C@@H]1CC[C@H]2[C@H](COc3ccc(NC(=O)C4CCCC4)cc3C(=O)N2C)O1,/,/,/,/,1,/,/,/
COC(=O)c1ccc(NC(=O)CCN2CCN(c3ccccc3)CC2)cc1,-7,7,154*,2,/,2,-17,-3
COc1ccc(N/N=C(\C#N)C(=N)N2CCCCC2)cc1,0,6,5,-2,0,/,/,/
COC(=O)N/N=C/c1cc(N=Nc2ccccc2Cl)ccc1O,2,-8,10,-5,0,/,/,/
Cc1nn(-c2ccc(F)cc2)c(Cl)c1/C=N/NC(=O)c1cccs1,-4,-9,12,-4,0,/,/,/
O=C(Cc1ccc(NC(=O)C2CCCN(C(=O)C3CC3)C2)cc1)Nc1ccc(C(=O)N2CCOCC2)cc1 (stereo not drawn),-1,-5,8,-2,0,/,/,/
COc1cc2sc3ccc(C#Cc4ccccn4)cc3c(=O)c2cc1OC,0,9,56*,0,0,-15,-38,-3
